The record followed here is ChEMBL document CHEMBL1133729, “Design, synthesis, and structure-activity relationships of phthalimide-phenylpiperazines: a novel series of potent and selective alpha(1)(a)-adrenergic receptor antagonists” (J Med Chem, 2000).

Data set [1] in a line: Ratio of rat aorta KB to rat prostate KB. It is filed as functional. The method in brief:
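Long Evans male rats (275 ± 25 g); aortic and prostate strips at 2 g resting tension in modified Krebs, 37 °C, 95% O2/5% CO2, pH 7.4, isometric recording. Cumulative NE curves (0.001–100 μM), repeated after 5 min with one of three antagonist concentrations. KB = [B]/(CR − 1) from EC50 shifts; value is aorta KB divided by prostate KB.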

The species entered for data set [2] is Rattus norvegicus. Kind of data set: Antagonist dissociation equilibrium constant was tested against rat prosta contraction. It is filed as functional. The essentials: (§1)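 Isolated Long Evans male rat (275 ± 25 g) abdominal aortic strips (3-4 mm wide) or prostate strips (8-10 mm x 1-2 mm), 2 g resting tension, modified Krebs at 37 °C, 95% O2/5% CO2, pH 7.4, 60 min equilibration; isometric tension.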

Data set [3] deals with T1, Dihydropyridine-sensitive L-type Ca2+ channel (Rattus norvegicus, UniProt P22002+P27732+Q02485). In words: Inhibition of [3H]nitrendipine binding to Dihydropyridine-sensitive L-type [Ca2+] channel in rat cerebral cortex at 1 uM. It is filed as tissue-based. The settings on record: probe [3H]nitrendipine. The method in brief:
(§2)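 Rat cerebral cortex membranes as source of dihydropyridine-sensitive L-type Ca2+ channels; [3H]nitrendipine, 25 °C for 90 min, pH 7.4 Tris-HCl/NaCl/EDTA; 1 μM nifedipine for nonspecific binding. Percent inhibition at the single compound concentration given in each line; filtration, scintillation counting.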

The species named for data set [4] is Rattus norvegicus. In words: Antagonist dissociation equilibrium constant was tested against rat aorta contraction. It is filed as functional. The method in brief: as §1
For data set [5], the target named is phenylalkylamine-sensitive L-type Ca2+ channel (Rattus norvegicus, UniProt P22002+P27732+Q02485). In words: Inhibition of [3H]nitrendipine binding to phenylalkylamine-sensitive [Ca2+] L-type channels in rat cerebral cortex at 1 uM. The class given is tissue-based. The settings on record: probe [3H]nitrendipine.
Data set [6] concerns the target Histamine H1 receptor (Cavia porcellus) (UniProt P31389). Kind of data set: Compound at 1 uM was tested for the inhibition of radioligand [3H]pyrilamine binding to peripheral histamine H1 receptor in guinea pig lung.
The species named for data set [7] is Rattus norvegicus. Kind of data set: Displacement of [3H]-idazoxan from imidazoline receptor I-2 of rat cerebral cortex. The class given is tissue-based. The settings on record: concentration not given here. The essentials:
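Rat cerebral cortex membranes; [3H]idazoxan at 25 °C for 30 min in 50 mM Tris-HCl, 150 mM NaCl, 5 mM EDTA, pH 7.4; nonspecific binding with 1 μM idazoxan. Filtered, washed three to four times, scintillation counted; duplicate determinations.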

For data set [8], the target named is T2, D(2) dopamine receptor (Homo sapiens, UniProt P14416). In words: Binding affinity towards recombinant human Dopamine receptor D2S was determined using [3H]spiperone as radioligand. The method in brief: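 Recombinant human D2S in CHO cell membranes; [3H]spiperone incubated 120 min at 37 °C, buffer 50 mM Tris-HCl, 150 mM NaCl, 5 mM EDTA, pH 7.4; nonspecific with 10 μM haloperidol. Filtered, counted by scintillation. Ki via Cheng–Prusoff from fitted IC50, mean ± SEM of three experiments.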
T2 sequence (P14416 whole entry): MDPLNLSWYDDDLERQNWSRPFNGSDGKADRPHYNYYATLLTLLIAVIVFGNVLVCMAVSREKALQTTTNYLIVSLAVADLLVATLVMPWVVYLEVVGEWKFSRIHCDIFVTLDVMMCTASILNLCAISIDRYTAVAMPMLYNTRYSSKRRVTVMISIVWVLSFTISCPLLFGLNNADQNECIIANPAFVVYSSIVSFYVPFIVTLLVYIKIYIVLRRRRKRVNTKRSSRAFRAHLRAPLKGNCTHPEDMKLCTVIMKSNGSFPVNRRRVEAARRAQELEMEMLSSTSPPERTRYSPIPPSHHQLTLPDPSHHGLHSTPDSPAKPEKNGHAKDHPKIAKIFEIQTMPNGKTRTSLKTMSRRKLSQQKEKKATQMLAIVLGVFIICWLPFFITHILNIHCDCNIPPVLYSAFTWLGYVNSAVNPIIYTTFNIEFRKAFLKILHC

The target of data set [9] is 5-hydroxytryptamine receptor 7 (Homo sapiens, UniProt P34969). In words: Binding affinity towards recombinant human 5-hydroxytryptamine 7 receptor was determined using [3H]LSD as radioligand. The method in brief: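 Membranes were from CHO cells expressing recombinant human 5-HT7. [3H]LSD binding was run for 120 min at 37 °C in 50 mM Tris-HCl, 150 mM NaCl, 5 mM EDTA, pH 7.4, with nonspecific binding set by 5 μM 5-HT. Filtration and scintillation counting followed. Ki came from IC50 by Cheng–Prusoff, mean ± SEM of three experiments.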
5-hydroxytryptamine receptor 7, sequence (P34969 whole entry): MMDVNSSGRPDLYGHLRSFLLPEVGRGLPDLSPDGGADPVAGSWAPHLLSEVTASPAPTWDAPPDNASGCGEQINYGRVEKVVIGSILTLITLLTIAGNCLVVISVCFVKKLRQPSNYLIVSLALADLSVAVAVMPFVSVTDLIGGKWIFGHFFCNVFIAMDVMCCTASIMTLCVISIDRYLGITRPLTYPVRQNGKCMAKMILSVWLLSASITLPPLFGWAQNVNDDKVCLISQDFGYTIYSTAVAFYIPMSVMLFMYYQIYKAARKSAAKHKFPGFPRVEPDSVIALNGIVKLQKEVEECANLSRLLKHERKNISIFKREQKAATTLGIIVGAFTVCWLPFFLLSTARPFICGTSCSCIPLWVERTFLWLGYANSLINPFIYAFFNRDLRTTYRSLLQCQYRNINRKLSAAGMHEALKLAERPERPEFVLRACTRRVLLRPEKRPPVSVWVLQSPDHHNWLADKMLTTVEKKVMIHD

Data set [10] has as its target Alpha-2B adrenergic receptor (Rattus norvegicus, UniProt P19328). Kind of data set: Binding affinity towards rat alpha-2B adrenergic receptor was determined using [3H]yohimbine as radioligand. The method in brief: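 Membranes from rat kidney cortex; [3H]yohimbine binding at 25 °C for 30 min in 50 mM Tris-HCl, 150 mM NaCl, 5 mM EDTA, pH 7.4. Nonspecific binding defined with 10 μM phentolamine. Filtration, washes, scintillation counting. IC50 from nonlinear regression, Ki by Cheng–Prusoff, mean ± SEM of three independent experiments.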

Data set [11] addresses T2, D(2) dopamine receptor. In words: Binding affinity towards recombinant human Dopamine receptor D2L was determined using [3H]spiperone as radioligand. The essentials: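 CHO-expressed human D2L membranes; [3H]spiperone, 25 °C for 120 min, pH 7.4 Tris-HCl/NaCl/EDTA buffer; haloperidol (10 μM) for nonspecific binding. Filtration, scintillation counting. IC50 by nonlinear least squares fitting; Ki by Cheng–Prusoff; mean ± SEM, three independent experiments.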

The target in a further data set is D(3) dopamine receptor (Homo sapiens, UniProt P35462). Kind of data set: Binding affinity towards recombinant human Dopamine receptor D3 was determined using [3H]spiperone as radioligand.
D(3) dopamine receptor, sequence (P35462 whole entry): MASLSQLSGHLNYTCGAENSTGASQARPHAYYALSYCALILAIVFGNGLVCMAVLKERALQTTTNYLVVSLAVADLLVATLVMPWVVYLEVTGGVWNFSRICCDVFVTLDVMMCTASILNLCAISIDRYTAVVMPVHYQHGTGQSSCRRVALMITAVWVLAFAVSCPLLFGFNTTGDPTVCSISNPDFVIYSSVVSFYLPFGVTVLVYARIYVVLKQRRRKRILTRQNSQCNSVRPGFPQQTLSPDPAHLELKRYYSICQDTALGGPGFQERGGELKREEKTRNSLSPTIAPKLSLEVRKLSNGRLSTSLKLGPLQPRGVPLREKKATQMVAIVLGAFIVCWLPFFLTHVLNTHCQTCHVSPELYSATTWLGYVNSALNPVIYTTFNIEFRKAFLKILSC
Data set [12] deals with T3, Serotonin 1 (5-HT1) receptor (Rattus norvegicus, UniProt P28564+P30940+P19327+P28565). Kind of data set: Binding affinity towards 5-hydroxytryptamine 1 receptor was determined in rat cerebral cortex using [3H]5-HT as radioligand. The class given is tissue-based. The essentials: (§3)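 Rat cerebral cortex membranes incubated with [3H]5-HT for 10 min at 37 °C in 50 mM Tris-HCl, 150 mM NaCl, 5 mM EDTA, pH 7.4. Nonspecific binding defined with 10 μM 5-HT. Filtration, then liquid scintillation counting. Ki derived from IC50 by Cheng–Prusoff; mean of three independent experiments.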

Data set [13] has as its target 5-hydroxytryptamine receptor 1A (Homo sapiens, UniProt P08908). In words: Binding affinity towards recombinant human Compound at 1 uM was tested for the inhibition of radioligand [3H]8-OH-DPAT binding to recombinant human 5-hydroxytryptamine 1A receptor was determined using [3H]8-OH-DPAT as radioligand. The essentials: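 Recombinant human 5-HT1A receptor expressed in CHO cell membranes. [3H]8-OH-DPAT binding for 60 min at 25 °C in Tris/NaCl/EDTA buffer, pH 7.4. Nonspecific binding defined with 10 μM metergoline. Percent inhibition measured at 1 μM test compound in duplicate; filtration and scintillation counting.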

In data set [14] the test system is Alpha-1D/Alpha-1A adrenergic receptor (Homo sapiens). Kind of data set: Ratio of binding affinity towards Alpha1d to Alpha-1A.
In data set [15] the target is T3, Serotonin 1 (5-HT1) receptor. In words: Binding affinity towards central 5-hydroxytryptamine 1 receptor was determined in rat cerebral cortex using [3H]5-HT as radioligand. The class given is tissue-based. The method in brief: as §3
Data set [16] concerns the target T1, Dihydropyridine-sensitive L-type Ca2+ channel. Kind of data set: Inhibition of [3H]nitrendipine binding to Dihydropyridine-sensitive L-type [Ca2+] channel in rat cerebral cortex at 10 uM. The class given is tissue-based. As to conditions: probe [3H]nitrendipine. The method in brief: as §2

Histamine H1 receptor (Cavia porcellus), sequence (P31389 whole entry): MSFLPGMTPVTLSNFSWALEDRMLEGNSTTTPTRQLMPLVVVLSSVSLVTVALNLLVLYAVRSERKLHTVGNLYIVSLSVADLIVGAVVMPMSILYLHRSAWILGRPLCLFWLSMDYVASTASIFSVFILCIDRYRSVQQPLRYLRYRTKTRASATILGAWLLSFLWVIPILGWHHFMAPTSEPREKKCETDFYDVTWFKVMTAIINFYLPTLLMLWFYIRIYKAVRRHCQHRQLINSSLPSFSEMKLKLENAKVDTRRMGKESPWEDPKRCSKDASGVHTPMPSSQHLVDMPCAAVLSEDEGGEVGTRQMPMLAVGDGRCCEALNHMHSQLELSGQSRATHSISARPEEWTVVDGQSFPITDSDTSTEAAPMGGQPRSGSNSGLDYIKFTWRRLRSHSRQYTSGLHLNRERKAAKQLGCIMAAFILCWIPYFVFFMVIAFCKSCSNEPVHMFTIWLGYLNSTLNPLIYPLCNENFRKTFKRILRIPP
Alpha-2B adrenergic receptor, sequence (P19328 whole entry): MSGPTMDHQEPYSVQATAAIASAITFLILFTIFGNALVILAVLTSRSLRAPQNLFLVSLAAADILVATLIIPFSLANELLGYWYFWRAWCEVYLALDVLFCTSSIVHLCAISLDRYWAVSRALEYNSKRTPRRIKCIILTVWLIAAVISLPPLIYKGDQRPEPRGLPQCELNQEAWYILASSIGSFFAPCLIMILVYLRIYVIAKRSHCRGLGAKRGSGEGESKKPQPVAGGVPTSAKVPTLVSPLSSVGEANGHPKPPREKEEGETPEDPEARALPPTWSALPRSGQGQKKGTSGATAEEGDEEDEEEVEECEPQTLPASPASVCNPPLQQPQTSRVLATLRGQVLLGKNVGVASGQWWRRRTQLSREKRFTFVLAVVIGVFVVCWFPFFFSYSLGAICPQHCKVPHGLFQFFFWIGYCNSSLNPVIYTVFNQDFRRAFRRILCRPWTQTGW
5-hydroxytryptamine receptor 1A, sequence (P08908 whole entry): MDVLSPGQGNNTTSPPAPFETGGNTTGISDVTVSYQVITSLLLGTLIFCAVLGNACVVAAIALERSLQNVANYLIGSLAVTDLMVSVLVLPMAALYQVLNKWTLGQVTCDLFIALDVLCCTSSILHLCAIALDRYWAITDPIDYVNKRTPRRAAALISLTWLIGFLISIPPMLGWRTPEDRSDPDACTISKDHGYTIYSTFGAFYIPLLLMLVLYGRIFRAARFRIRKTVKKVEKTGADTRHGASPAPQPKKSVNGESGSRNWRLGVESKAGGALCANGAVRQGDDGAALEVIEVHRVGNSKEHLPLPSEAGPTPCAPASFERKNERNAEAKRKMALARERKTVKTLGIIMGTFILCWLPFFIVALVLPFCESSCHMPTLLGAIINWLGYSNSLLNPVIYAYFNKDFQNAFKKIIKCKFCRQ

For the compound `CC(C)Oc1ccccc1N1CCN(C[C@@H](O)CNC(=O)c2ccc3c(c2)C(=O)N(c2cccc(F)c2)C3=O)CC1`, the Ratio in data set [1] was 22.6. Further, the results for the pKB in the data set filed under Rattus norvegicus [2] and in the data set listed under Rattus norvegicus [4] were 7.81 and 6.47, respectively. The inhibition at 1 µM in data set [3] amounted to 67%; in data set [5], 81%. The same compound gave an inhibition in data set [6] of 69%.
On to `CCOc1ccccc1OCCN[C@H](C)Cc1ccc(OC)c(S(N)(=O)=O)c1` [TAMSULOSIN], for which the inhibition in the data set filed under Rattus norvegicus [7] worked out at 64%; in data set [6] it was 7%. Further, the Ki at D(2) dopamine receptor [8] was determined as 78 nM; in data set [9] it was 84 nM; in data set [10], 80 nM; at D(2) dopamine receptor [11], 13 nM; on D(3) dopamine receptor, 0.28 nM; in data set [12], 944 nM. In addition, the Ki in data set [13] came to 0.79 nM. Besides, the pKB came out at 9.33 in the data set listed under Rattus norvegicus [2] and 10.76 in the data set filed under Rattus norvegicus [4]. In addition, the inhibition at 1 µM in data set [3] worked out at 22%; in data set [5], 20%.
Take `Cc1ccc(N2C(=O)c3ccc(C(=O)NC[C@H](O)CN4CCN(c5ccccc5OC(C)C)CC4)cc3C2=O)cc1`: the Ratio in data set [1] stood at 7.6. Besides, the pKB in the data set filed under Rattus norvegicus [2] was 6.78; in the data set listed under Rattus norvegicus [4], 5.9.
As to `Cc1ccc(N2C(=O)c3ccc(C(=O)NCCCN4CCN(c5ccccc5OC(C)C)CC4)cc3C2=O)cc1`, in data set [14], the Ratio was 231. Moreover, the inhibition at 1 µM in data set [3] came to 53%; in data set [5], 69%.
Regarding `CC(C)Oc1ccccc1N1CCN(C[C@@H](O)CNC(=O)c2ccc3c(c2)C(=O)N(c2ccc(N(C)C)cc2)C3=O)CC1`, the Ratio in data set [1] is recorded as 35.2. Further, the Ki amounted to 25 nM at D(2) dopamine receptor [8]; 10 nM in [9]; 169 nM in data set [10]; 773 nM in data set [15]; 23 nM on D(2) dopamine receptor [11]; 62 nM on D(3) dopamine receptor. The pKB in the data set listed under Rattus norvegicus [2] stood at 7.39; in the data set filed under Rattus norvegicus [4], 5.84. Besides, the inhibition at 1 µM in data set [5] stood at 57%. In addition, at 10 µM the inhibition in data set [16] was 53%.
For the compound `CC(C)Oc1ccccc1N1CCN(CCCNC(=O)c2ccc3c(c2)C(=O)N(c2cccc(F)c2)C3=O)CC1`, the inhibition worked out at 66% in the data set filed under Rattus norvegicus [7] and 75% in [6]. Also, the inhibition at 1 µM in [3] was 76%; in data set [5], 72%.

The term pKB denotes the negative decadic logarithm of the KB, by convention in mol/L. A higher pKB goes with a low KB. For orientation: inhibition means the percentage by which the read-out fell short of the control. As a reminder, the Ki is the equilibrium dissociation constant of an inhibitor or competing ligand from its target.
